{"source": "paper PMC8027986", "about": "(Cell chemical biology, 2020)", "key": {"[1]": {"tested_on": "P. falciparum W2 parasites", "assay": "P. falciparum replication assay", "assay_type": "cell-based, Plasmodium falciparum", "conditions": "for EC50: Plasmodium falciparum, W2, 72 h, read-out: EC50 parasite growth inhibition; for effect of isopentenyl pyrophosphate (IPP) on potency: 72 h growth assays in presence and absence of IPP", "how_it_was_run": "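Synchronized ring-stage W2 parasites in human erythrocytes, at 1% parasitemia and 0.5% hematocrit, exposed to test compound for 72 h. Cultures fixed in 1% paraformaldehyde (final) for 30 min at room temperature, then stained overnight at 4°C with 50 nM YOYO-1. Infected (YOYO-1-positive) versus uninfected cells counted by flow cytometry.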"}, "[2]": {"target": "recombinant PfMAGLLP (Plasmodium falciparum, UniProt Q8IJ22)", "assay": "Fluorogenic substrate assay with rPfMAGLLP", "assay_type": "biochemical", "conditions": "for inhibition at 1 µM: read-out: inhibition of esterase activity of PfMAGLLP; for inhibition of esterase activity of PfMAGLLP: 1 μM compound"}, "[3]": {"tested_on": "Sal A-selected clones and parental Dd2_Polδ line", "assay": "IC50 determination for Sal A-selected clones", "assay_type": "cell-based, Plasmodium falciparum", "conditions": "versus parental Dd2_Polδ"}, "[4]": {"tested_on": "parasites expressing PfATP4 fused to GFP", "assay": "Imaging of PfATP4-GFP parasites", "assay_type": "cell-based, Plasmodium falciparum", "conditions": "18 h treatment from 24-30 hpi; 2 μM Sal A or 6 μM Orlistat"}, "[5]": {"tested_on": "serine hydrolases in Plasmodium falciparum parasites", "assay": "FP-Rho labeling competition in whole Pf parasites", "assay_type": "cell-based", "conditions": "1 μM Sal A", "how_it_was_run": "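P. falciparum cultures (ring/trophozoite, 13% parasitemia) treated with DMSO or test compound for 3 h at 37°C. 50 μg clarified lysate labeled with 1 μM FP-Rho for 1 h at 37°C; SDS-PAGE with in-gel fluorescence scan.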"}, "[6]": {"tested_on": "T. gondii depalmitoylase PPT1 (TgPPT1)", "assay": "FP-Rho labeling competition in T. gondii parasites", "assay_type": "cell-based, Toxoplasma gondii", "conditions": "WT (Δku80) and ΔPPT1 parasites"}, "[7]": {"target": "human depalmitoylase APT1 (Homo sapiens, UniProt O75608)", "sequence (O75608 whole entry)": "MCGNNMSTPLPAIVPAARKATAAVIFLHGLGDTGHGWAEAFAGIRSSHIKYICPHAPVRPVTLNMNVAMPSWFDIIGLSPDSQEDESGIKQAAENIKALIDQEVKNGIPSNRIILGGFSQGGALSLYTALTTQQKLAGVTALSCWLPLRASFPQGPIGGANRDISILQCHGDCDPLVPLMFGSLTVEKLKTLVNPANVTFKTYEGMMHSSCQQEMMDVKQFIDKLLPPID", "assay": "FP-Rho labeling competition in HEK293T cells, APT1", "assay_type": "cell-based"}, "[8]": {"target": "human depalmitoylase APT2 (Homo sapiens, UniProt O95372)", "sequence (O95372 whole entry)": "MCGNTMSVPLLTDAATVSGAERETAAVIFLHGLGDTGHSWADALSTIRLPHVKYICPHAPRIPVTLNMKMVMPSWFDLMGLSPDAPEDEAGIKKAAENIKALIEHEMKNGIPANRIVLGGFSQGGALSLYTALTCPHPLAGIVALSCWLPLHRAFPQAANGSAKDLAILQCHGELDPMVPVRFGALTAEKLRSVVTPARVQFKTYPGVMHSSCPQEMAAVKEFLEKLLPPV", "assay": "FP-Rho labeling competition in HEK293T cells, APT2", "assay_type": "cell-based", "how_it_was_run": "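Lysates of treated HEK293T cells, clarified at 4°C and quantified by BCA; 50 μg lysate labeled with 1 μM FP-Rho for 1 h at 37°C. Reactions quenched in reducing SDS sample buffer, resolved by SDS-PAGE, and gel fluorescence scanned (532-nm laser, 610-nm filter).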"}, "[9]": {"tested_on": "Pf lines expressing WT-GFP or S179T-GFP PfPARE", "assay": "Sal A sensitivity of parasites expressing WT or S179T PfPARE-GFP", "assay_type": "cell-based, Plasmodium falciparum", "conditions": "WT-GFP versus S179T-GFP"}, "[10]": {"tested_on": "Dd2 parasites overexpressing PfMAGLLP or other putative Sal A targets", "assay": "Dose-response assays with parasites overexpressing putative Sal A targets", "assay_type": "cell-based, Plasmodium falciparum"}, "[11]": {"tested_on": "a variety of mammalian cell lines", "conditions": "ref Schulze et al., 2015; cited from earlier work"}}, "data": [{"molecule": "O=C(OC(C(F)(F)F)C(F)(F)F)N1CCN(C(c2ccc(Cl)cc2)c2ccc(Cl)cc2)CC1", "note": "[JW651]", "values": [{"measurement": "EC50", "setting": "[1]", "value": 839, "unit": "nM"}, {"measurement": "decrease in potency against parasites as compared with Sal A", "setting": "[1]; W2 parasites", "value": 16, "unit": "fold"}, {"measurement": "potency against recombinant PfMAGLLP relative to Sal A", "setting": "[2]", "value": "virtually identical potency as Sal A"}, {"measurement": "inhibition at 1 µM", "setting": "[2]", "value": "> 90", "unit": "%"}, {"measurement": "cross-resistance of Sal A-selected clones", "setting": "[3]", "value": "no cross-resistance"}]}, {"molecule": "O=C(Oc1ccc([N+](=O)[O-])cc1)N1CCC(C(O)(c2ccc3c(c2)OCO3)c2ccc3c(c2)OCO3)CC1", "note": "[JZL 184]", "values": [{"measurement": "inhibition of esterase activity of PfMAGLLP", "setting": "[2]", "value": 25, "unit": "%"}]}, {"molecule": "O=C(OC(C(F)(F)F)C(F)(F)F)N1CCC(C(O)(c2ccc3c(c2)OCO3)c2ccc3c(c2)OCO3)CC1", "note": "[KML29]", "values": [{"measurement": "IC50", "setting": "[2]", "value": 163, "unit": "nM"}, {"measurement": "inhibition at 1 µM", "setting": "[2]", "value": "> 90", "unit": "%"}]}, {"molecule": "O=C(ON1C(=O)CCC1=O)N1CCN(C(c2ccc(Cl)cc2)c2ccc(Cl)cc2)CC1", "note": "[MJN110]", "values": [{"measurement": "inhibition of esterase activity of PfMAGLLP", "setting": "[2]", "value": "more than 90%"}]}, {"molecule": "CCCCCCCCCCC[C@@H](C[C@@H]1OC(=O)[C@H]1CCCCCC)OC(=O)[C@H](CC(C)C)NC=O", "note": "[Orlistat]", "values": [{"measurement": "EC50", "setting": "[1]", "value": 280, "unit": "nM"}, {"measurement": "potency against recombinant PfMAGLLP relative to Sal A", "setting": "[2]", "value": "equipotent to Sal A"}, {"measurement": "plasma membrane phenotype of schizonts", "setting": "[4]", "value": "disorganized plasma membranes that failed to properly surround the merozoites"}, {"measurement": "cross-resistance of Sal A-selected clones", "setting": "[3]", "value": "No significant cross-resistance"}]}, {"molecule": "Salinipostin A [Sal A]", "values": [{"measurement": "inhibition of FP-Rho labeling of hydrolases in whole Pf parasites", "setting": "[5]", "value": "Several hydrolases were inhibited"}, {"measurement": "competition with FP-Rho for labeling of TgPPT1", "setting": "[6]", "value": "able to compete with FP-Rho for labeling of TgPPT1"}, {"measurement": "inhibition of APT1 (FP-Rho competition)", "setting": "[7]", "value": "inhibits the human depalmitoylases APT1 and APT2 in a dose-dependent manner"}, {"measurement": "inhibition of APT2 (FP-Rho competition)", "setting": "[8]", "value": "inhibits the human depalmitoylases APT1 and APT2 in a dose-dependent manner"}, {"measurement": "relative potency APT2 versus APT1", "setting": "[8]", "value": "increased potency against APT2 over APT1"}, {"measurement": "effect of isopentenyl pyrophosphate (IPP) on potency", "setting": "[1]", "value": "unaffected by IPP"}, {"measurement": "sensitivity of parasites expressing WT or catalytically dead PfPARE", "setting": "[9]", "value": "equally sensitive"}, {"measurement": "shift in EC50 in parasites overexpressing PF3D7_0808500 or PF3D7_0818600", "setting": "[10]; exogenous overexpression", "value": "no shift in EC50"}, {"measurement": "shift in EC50 in parasites overexpressing PfMAGLLP versus WT", "setting": "[10]; exogenously transfected plasmid", "value": "no apparent shift"}, {"measurement": "plasma membrane phenotype of schizonts", "setting": "[4]", "value": "disorganized plasma membranes that failed to properly surround the merozoites"}, {"measurement": "selectivity index over a variety of mammalian cell lines", "setting": "[11]", "value": "> 1,000"}]}, {"molecule": "Salinipostin alkyne [Sal alk]", "values": [{"measurement": "effect of isopentenyl pyrophosphate (IPP) on potency", "setting": "[1]", "value": "unaffected by IPP"}, {"measurement": "potency against Pf parasites compared with parent natural product", "setting": "[1]; Pf parasites, Figure S1", "value": "retained full potency"}]}]}
